Source: ChEMBL document CHEMBL3046450, “Pyrrole- and dihydropyrrole-fused neonicotinoids: design, synthesis, and insecticidal evaluation” (2013)
Converted amounts (≈) assume the structure as drawn.

How the values were obtained:
[1] = system: Aphis craccivora; test: Insecticidal activity against Aphis craccivora (cowpea aphid) assessed as mortality; type: functional
Method in brief: (§1)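 Compounds dissolved in DMF, then diluted with water containing Triton X-100 (0.1 mg L−1) to test concentrations of 500.0, 250.0 and 125.0 mg L−1, plus others; mortality of cowpea aphids was scored.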

[2] = system: Aphis craccivora; test: Insecticidal activity against Aphis craccivora (cowpea aphid) assessed as mortality at 500 mg/l; type: functional; method in brief: as §1

CC1C(=O)C([N+](=O)[O-])=C2N(Cc3ccc(Cl)nc3)CCN21 (stereo unspecified)
LC50 [1]: 43.5 µg/mL (≈ 141 µM)
Activity [2]: 100%

CCCOc1c([N+](=O)[O-])c2n(c1C)CCN2Cc1ccc(Cl)nc1
LC50 [1]: 24.5 µg/mL (≈ 69.8 µM)
Activity [2]: 100%

CCCOc1c([N+](=O)[O-])c(N(CC)Cc2ccc(Cl)nc2)n(C)c1C
Activity [2]: 77%

CCN(Cc1ccc(Cl)nc1)c1c([N+](=O)[O-])c(OC)c(C)n1C
Activity [2]: 91%

CCCCOC1C([N+](=O)[O-])=C2N(Cc3ccc(Cl)nc3)CCN2C1(C)OCCCC (stereo unspecified)
LC50 [1]: 3.4 µg/mL (≈ 7.75 µM)
Activity [2]: 100%

CC1(O)C(O)C([N+](=O)[O-])=C2N(Cc3ccc(Cl)nc3)CCN21 (stereo unspecified)
LC50 [1]: 2 µg/mL (≈ 6.12 µM)
Activity [2]: 100%

CCOC1C([N+](=O)[O-])=C2N(Cc3ccc(Cl)nc3)CCN2C1(C)OCC (stereo unspecified)
LC50 [1]: 0.6 µg/mL (≈ 1.57 µM)
Activity [2]: 100%

COC1C([N+](=O)[O-])=C2N(Cc3ccc(Cl)nc3)CCN2C1(C)OC (stereo unspecified)
LC50 [1]: 0.7 µg/mL (≈ 1.97 µM)
Activity [2]: 100%

CCOc1c([N+](=O)[O-])c(N(CC)Cc2ccc(Cl)nc2)n(C)c1C
Activity [2]: 84%

CC12OCCCOC1C([N+](=O)[O-])=C1N(Cc3ccc(Cl)nc3)CCN12 (stereo unspecified)
LC50 [1]: 11.1 µg/mL (≈ 30.3 µM)
Activity [2]: 100%

CCCOC1C([N+](=O)[O-])=C2N(Cc3ccc(Cl)nc3)CCN2C1(C)OCCC (stereo unspecified)
LC50 [1]: 0.8 µg/mL (≈ 1.95 µM)
Activity [2]: 100%

CCN(Cc1ccc(Cl)nc1)C1=C([N+](=O)[O-])C(OC(C)C)C(C)(O)N1C (stereo unspecified)
Activity [2]: 21.2%

CC12OCCCCOC1C([N+](=O)[O-])=C1N(Cc3ccc(Cl)nc3)CCN12 (stereo unspecified)
LC50 [1]: 14.8 µg/mL (≈ 38.9 µM)
Activity [2]: 100%

CCCCOc1c([N+](=O)[O-])c2n(c1C)CCN2Cc1ccc(Cl)nc1
LC50 [1]: 39.5 µg/mL (≈ 108 µM)
Activity [2]: 100%

O=[N+]([O-])/N=C1\NCCN1Cc1ccc(Cl)nc1 [IMIDACLOPRID]
LC50 [1]: 8.9 µg/mL (≈ 34.8 µM)
Activity [2]: 100%

CCOC1C([N+](=O)[O-])=C(N(CC)Cc2ccc(Cl)nc2)N(C)C1(C)O (stereo unspecified)
Activity [2]: 29.7%

COc1c([N+](=O)[O-])c2n(c1C)CCN2Cc1ccc(Cl)nc1
LC50 [1]: 14.6 µg/mL (≈ 45.2 µM)
Activity [2]: 100%

CCOc1c([N+](=O)[O-])c2n(c1C)CCN2Cc1ccc(Cl)nc1
LC50 [1]: 37.3 µg/mL (≈ 111 µM)
Activity [2]: 100%

CCCOC1C([N+](=O)[O-])=C(N(CC)Cc2ccc(Cl)nc2)N(C)C1(C)O (stereo unspecified)
Activity [2]: 19%

CC12OCCOC1C([N+](=O)[O-])=C1N(Cc3ccc(Cl)nc3)CCN12 (stereo unspecified)
LC50 [1]: 10 µg/mL (≈ 28.3 µM)
Activity [2]: 100%

CCN(Cc1ccc(Cl)nc1)C1=C([N+](=O)[O-])C(OC)C(C)(O)N1C (stereo unspecified)
Activity [2]: 21.6%

CCCCOC1C([N+](=O)[O-])=C(N(CC)Cc2ccc(Cl)nc2)N(C)C1(C)O (stereo unspecified)
Activity [2]: 16.4%
